≈ marks a conversion by molar mass, not a printed value.
Key:
Assay type in all cases: functional
[1] = test system: Staphylococcus aureus; test: Antibacterial activity against methicillin-resistant Staphylococcus aureus isolate 2513
How it was run: (§1)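 MICs by broth microdilution in cation-adjusted Mueller-Hinton broth, following CLSI guidelines. Test isolates were clinical VRE (E. faecium), MRSA and VRSA recovered from patient sites or from nephrostomy tube biofilm. Biofilm isolates were obtained by PBS lumen washes of tube segments, dilution in Butterfield buffer and plating on selective and blood agars at 35°C for 24 to 48 h.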

[2] = test system: Enterococcus faecium; test: Antibacterial activity against Enterococcus faecium isolate 5749
[3] = test system: Enterococcus faecalis; test: Antibacterial activity against Enterococcus faecalis isolate 5744
[4] = test system: Staphylococcus aureus; test: Antibacterial activity against vancomycin-resistant Staphylococcus aureus isolate 2514; how it was run: as §1
[5] = test system: Staphylococcus aureus; test: Antibacterial activity against methicillin-resistant Staphylococcus aureus isolate 5735; how it was run: as §1
[6] = test system: Enterococcus faecalis; test: Antibacterial activity against Enterococcus faecalis isolate 5743
[7] = test system: Enterococcus faecium; test: Antibacterial activity against Enterococcus faecium isolate 5752; how it was run: as §1
[8] = test system: Enterococcus faecalis; test: Antibacterial activity against Enterococcus faecalis isolate 5742
[9] = test system: Enterococcus faecium; test: Antibacterial activity against Enterococcus faecium isolate 5751
[10] = test system: Staphylococcus aureus; test: Antibacterial activity against vancomycin-resistant Staphylococcus aureus isolate 595; how it was run: as §1
[11] = test system: Enterococcus faecalis; test: Antibacterial activity against Enterococcus faecalis isolate 5746
[12] = test system: Enterococcus faecalis; test: Antibacterial activity against Enterococcus faecalis isolate 5745
[13] = test system: Staphylococcus aureus; test: Antibacterial activity against methicillin-resistant Staphylococcus aureus isolate 5733; how it was run: as §1
[14] = test system: Staphylococcus aureus; test: Antibacterial activity against methicillin-resistant Staphylococcus aureus isolate 2530; how it was run: as §1
[15] = test system: Staphylococcus aureus; test: Antibacterial activity against methicillin-resistant Staphylococcus aureus isolate 5739; how it was run: as §1
[16] = test system: Enterococcus faecium; test: Antibacterial activity against Enterococcus faecium isolate 5750
[17] = test system: Enterococcus faecium; test: Antibacterial activity against Enterococcus faecium isolate 2547; how it was run: as §1
[18] = test system: Staphylococcus aureus; test: Antibacterial activity against vancomycin-resistant Staphylococcus aureus isolate 5734; how it was run: as §1
[19] = test system: Staphylococcus aureus; test: Antibacterial activity against methicillin-resistant Staphylococcus aureus isolate 5736; how it was run: as §1
[20] = test system: Staphylococcus aureus; test: Antibacterial activity against methicillin-resistant Staphylococcus aureus isolate 5737; how it was run: as §1
[21] = test system: Enterococcus faecium; test: Antibacterial activity against Enterococcus faecium isolate 5753

Structure (SMILES)	MIC [1] [µg/mL]	MIC [2] [µg/mL]	MIC [3] [µg/mL]	MIC [4] [µg/mL]	MIC [5] [µg/mL]	MIC [6] [µg/mL]	MIC [7] [µg/mL]	MIC [8] [µg/mL]	MIC [9] [µg/mL]	MIC [10] [µg/mL]	MIC [11] [µg/mL]	MIC [12] [µg/mL]	MIC [13] [µg/mL]	MIC [14] [µg/mL]	MIC [15] [µg/mL]	MIC [16] [µg/mL]	MIC [17] [µg/mL]	MIC [18] [µg/mL]	MIC [19] [µg/mL]	MIC [20] [µg/mL]	further results
CC[C@H]1OC(=O)[C@H](C)[C@@H](O[C@H]2C[C@@](C)(OC)[C@@H](O)[C@H](C)O2)[C@H](C)[C@@H](O[C@@H]2O[C@H](C)C[C@H](N(C)C)[C@H]2O)[C@](C)(O)C[C@@H](C)C(=O)[C@H](C)[C@@H](O)[C@]1(C)O [ERYTHROMYCIN]	> 8	> 8	> 8	> 8	> 8	> 8	> 8	> 8	> 8	> 8	> 8	> 8	> 8	> 8	> 8	> 8	> 8	> 8	> 8	> 8	MIC [21]: > 8 µg/mL
CCC[C@@H]1C[C@@H](C(=O)N[C@@H]([C@H]2O[C@H](SC)[C@H](O)[C@@H](O)[C@H]2O)[C@H](C)Cl)N(C)C1 [CLINDAMYCIN]	> 8			> 8	> 8					> 8			> 8	≤ 0.12	≤ 0.12			> 8	> 8	≤ 0.12	
CC1(C)S[C@@H]2[C@H](NC(=O)Cc3ccccc3)C(=O)N2[C@H]1C(=O)O [PENICILLIN G]		128 (≈ 383 µM)	2 (≈ 5.98 µM)			2 (≈ 5.98 µM)	128 (≈ 383 µM)	2 (≈ 5.98 µM)	256 (≈ 766 µM)		2 (≈ 5.98 µM)	2 (≈ 5.98 µM)				256 (≈ 766 µM)	128 (≈ 383 µM)				MIC [21]: 256 µg/mL (≈ 766 µM)
Cc1onc(-c2ccccc2)c1C(=O)N[C@@H]1C(=O)N2[C@@H]1SC(C)(C)[C@@H]2C(=O)O [OXACILLIN]	> 16			> 16	> 16					> 16			> 16	> 16	> 16			> 16	> 16	> 16	
CN(C)c1ccc(O)c2c1C[C@H]1C[C@H]3[C@H](N(C)C)C(O)=C(C(N)=O)C(=O)[C@@]3(O)C(O)=C1C2=O [MINOCYCLINE]		16 (≈ 35 µM)	16 (≈ 35 µM)			8 (≈ 17.5 µM)	32 (≈ 69.9 µM)	8 (≈ 17.5 µM)	16 (≈ 35 µM)		0.12 (≈ 0.262 µM)	8 (≈ 17.5 µM)				32 (≈ 69.9 µM)	32 (≈ 69.9 µM)				MIC [21]: 16 µg/mL (≈ 35 µM)
CN(C)[C@@H]1C(O)=C(C(N)=O)C(=O)[C@@]2(O)C(O)=C3C(=O)c4c(O)cccc4[C@@](C)(O)[C@H]3C[C@@H]12 [TETRACYCLINE]	≤ 0.5	> 16	> 16	> 16	8 (≈ 18 µM)	> 16	> 16	> 16	> 16	> 16	≤ 0.5	> 16	8 (≈ 18 µM)	≤ 0.5	≤ 0.5	> 16	> 16	16 (≈ 36 µM)	8 (≈ 18 µM)	≤ 0.5	MIC [21]: > 16 µg/mL
